One compound from ChEMBL document CHEMBL2401654, “Synthesis, characterization, and biological assessment of the four stereoisomers of the H(3) receptor antagonist 5-fluoro-2-methyl-N-[2-methyl-4-(2-methyl[1,3']bipyrrolidinyl-1'-yl)phenyl]benzamide” (Bioorg Med Chem Lett, 2013) can be followed below.

Series [1] deals with Mus musculus. As to the kind of experiment: Toxicity in mouse assessed as effect on body weight at 3 to 30 mg/kg, po. Format: organism-based. Also noted: dose 3-30 mg/kg, route oral. As to conditions: in vivo. In a few lines:
(§1)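 Behavioral safety study in mice given single oral doses of 3, 10 and 30 mg/kg. Tremors, tail pinch response, body temperature, pupil size and body weight were scored at 2 and 6 h post dose. Clinical signs were observed over one week after dosing.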

Series [2] deals with Mus musculus. Put plainly: Toxicity in mouse assessed as effect on pupil size at 3 to 30 mg/kg, po. Format: organism-based. Also noted: dose 3-30 mg/kg, route oral. As to conditions: in vivo. In outline: as §1
The test system of series [3] is Mus musculus. As to the kind of experiment: Toxicity in mouse assessed as increase in tail pinch at 30 mg/kg, po measured at 6 hrs. Format: organism-based. Further details: dose 30 mg/kg, route oral. As to conditions: in vivo. In outline: as §1
In series [4] the test system is Mus musculus. Put plainly: Toxicity in mouse assessed as appearance of tremor at 30 mg/kg, po measured at 2 hrs. Format: organism-based. Further details: dose 30 mg/kg, route oral. The settings on record: in vivo. In outline:
as §1

Series [5] relates to Mus musculus. As to the kind of experiment: Toxicity in mouse assessed as increase in body temperature at 30 mg/kg, po measured at 6 hrs. It is filed as organism-based. Also noted: dose 30 mg/kg, route oral. As to conditions: in vivo. In a few lines: as §1
Series [6] has as its system Mus musculus. Put plainly: Toxicity in mouse assessed as increase in tail pinch at => 10 mg/kg, po. It is filed as organism-based. Further details: dose 10 mg/kg, route oral. As to conditions: in vivo. In a few lines: as §1
Series [7] is described as follows: Genotoxicity in micronucleus (unknown origin).
The subject of the next series is Salmonella typhimurium. Put plainly: Mutagenic activity in Salmonella typhimurium by Ames test. The settings on record: salmonella enterica subsp. enterica serovar typhimurium. Format: toxicity, organism-based. In general terms: In the Ames test, an excess of revertant colonies over the control signals mutagenicity.
Series [8] addresses Voltage-gated inwardly rectifying potassium channel KCNH2 (Homo sapiens, UniProt Q12809). Put plainly: Inhibition of human ERG transfected in CHO cells by patch clamp assay. It is filed as cell-based. In outline:
(§2)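 Whole-cell patch clamp on CHO cells stably transfected with the human ERG gene.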

Series [9] deals with T1, hERG (KCNH2) (Homo sapiens, UniProt Q12809). Put plainly: Inhibition of human ERG transfected in CHO cells at 10 uM by patch clamp assay relative to control. As to conditions: CHO cells transfected with human ERG. Format: cell-based. In outline:
as §2
Background: Patch clamp records ionic current or voltage across a cell membrane.

The target in series [10] is T1, hERG (KCNH2). As to the kind of experiment: Inhibition of human ERG transfected in CHO cells at 1 uM by patch clamp assay relative to control. Format: cell-based. The settings on record: CHO cells transfected with human ERG. In outline:
as §2

The target in a further series is Cytochrome P450 3A4 (Homo sapiens, UniProt P08684). As to the kind of experiment: Inhibition of CYP3A4 (unknown origin). It is filed as ADME.
The target of another series is Cytochrome P450 2C19 (Homo sapiens, UniProt P33261). Put plainly: Inhibition of CYP2C19 (unknown origin). Format: ADME.
The next series has as its target Cytochrome P450 2D6 (Homo sapiens, UniProt P10635). As to the kind of experiment: Inhibition of CYP2D6 (unknown origin). Format: ADME.
Another series has as its target Cytochrome P450 2C9 (Homo sapiens, UniProt P11712). Put plainly: Inhibition of CYP2C9 (unknown origin). It is filed as ADME.
A further series has as its target T2, Cytochrome P450 2B6 (Homo sapiens, UniProt P20813).
T2 sequence (P20813 whole entry): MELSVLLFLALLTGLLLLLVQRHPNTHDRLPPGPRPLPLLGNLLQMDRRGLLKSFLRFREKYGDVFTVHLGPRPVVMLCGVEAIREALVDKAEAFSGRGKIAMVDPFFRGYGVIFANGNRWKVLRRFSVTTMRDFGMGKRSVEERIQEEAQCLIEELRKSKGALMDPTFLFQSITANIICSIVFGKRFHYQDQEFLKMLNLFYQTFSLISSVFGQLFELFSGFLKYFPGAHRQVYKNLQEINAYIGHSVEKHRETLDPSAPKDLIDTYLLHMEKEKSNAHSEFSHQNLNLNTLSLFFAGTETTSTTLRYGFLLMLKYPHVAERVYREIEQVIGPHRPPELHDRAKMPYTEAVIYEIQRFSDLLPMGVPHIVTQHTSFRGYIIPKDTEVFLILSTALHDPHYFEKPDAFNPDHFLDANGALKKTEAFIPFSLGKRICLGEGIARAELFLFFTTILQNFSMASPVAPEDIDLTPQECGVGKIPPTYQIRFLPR
As to the kind of experiment: Inhibition of CYP2B6 (unknown origin). Format: ADME.

For another series, the target named is T3, Cytochrome P450 1A2 (Homo sapiens, UniProt P05177).
T3 sequence (P05177 whole entry): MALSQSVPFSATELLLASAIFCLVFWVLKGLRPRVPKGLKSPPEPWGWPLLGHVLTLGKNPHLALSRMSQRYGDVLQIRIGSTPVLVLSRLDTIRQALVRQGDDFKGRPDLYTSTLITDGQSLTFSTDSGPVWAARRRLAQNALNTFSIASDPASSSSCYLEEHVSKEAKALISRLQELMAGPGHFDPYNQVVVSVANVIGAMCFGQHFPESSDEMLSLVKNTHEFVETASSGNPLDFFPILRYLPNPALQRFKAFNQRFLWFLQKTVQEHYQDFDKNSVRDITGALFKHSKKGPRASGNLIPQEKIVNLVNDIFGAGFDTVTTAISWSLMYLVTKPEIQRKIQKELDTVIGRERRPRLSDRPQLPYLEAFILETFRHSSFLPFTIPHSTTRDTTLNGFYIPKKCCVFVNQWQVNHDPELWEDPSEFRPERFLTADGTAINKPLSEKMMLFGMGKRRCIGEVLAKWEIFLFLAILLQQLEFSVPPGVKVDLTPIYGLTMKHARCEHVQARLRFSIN
Put plainly: Inhibition of CYP1A2 (unknown origin). Format: ADME.

Series [11] in a line: Ratio of AUC (0 to 24 hrs) in C57BL/6 mouse brain to AUC (0 to 24 hrs) in C57BL/6 mouse plasma at 10 mg/kg, po. Format: ADME, organism-based. Also noted: dose 10 mg/kg, route oral. The settings on record: read-out: Ratio AUC. In outline: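 Male C57BL/6 mice were given a single oral dose of 10 mg/kg, formulated at 1 mg/mL in 5% DMSO/0.5% MC/0.2% tween 80. Compound levels were measured in plasma and brain over time. The brain-to-plasma ratio was calculated from AUC0-24 values.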

Series [12] is described as follows: Ratio of AUC (0 to 24 hrs) in C57BL/6 mouse brain to AUC (0 to 24 hrs) in C57BL/6 mouse plasma at 2 mg/kg, iv. Also noted: dose 2 mg/kg, route intravenous. It is filed as ADME, organism-based. As to conditions: read-out: Ratio AUC. In a few lines:
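Male C57BL/6 mice were given a single intravenous dose of 2 mg/kg, formulated at 1 mg/mL in 50% 1-methyl-2-pyrrolidinone in saline. Plasma and brain exposure profiles were collected, and the brain-to-plasma ratio was derived from the AUC values of the two tissues.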

The nature of series [13]: Volume of distribution at steady state in C57BL/6 mouse at 2 mg/kg, iv. It is filed as ADME, organism-based. Further details: dose 2 mg/kg, route intravenous. As to conditions: in vivo, read-out: Vdss. In a few lines: (§3)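 Male C57BL/6 mice received a single intravenous dose of 2 mg/kg, formulated at 1 mg/mL in 50% 1-methyl-2-pyrrolidinone in saline. Plasma and brain concentrations were followed to derive PK parameters. Brain to plasma ratio was calculated from AUC.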

Series [14] in a line: Clearance in C57BL/6 mouse at 2 mg/kg, iv. Format: ADME, organism-based. Also noted: dose 2 mg/kg, route intravenous. As to conditions: in vivo. In a few lines: as §3
Series [15] is described as follows: Half life in C57BL/6 mouse brain at 10 mg/kg, po. It is filed as ADME, organism-based. Also noted: dose 10 mg/kg, route oral. In outline:
(§4)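 Male C57BL/6 mice were dosed orally at 10 mg/kg, formulated at 1 mg/mL in 5% DMSO/0.5% MC/0.2% tween 80. Plasma and brain were sampled for PK parameters. Brain to plasma ratio was based on AUC0-24.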

A short description of series [16]: Half life in C57BL/6 mouse plasma at 10 mg/kg, po. Format: ADME, organism-based. Also noted: dose 10 mg/kg, route oral. In a few lines:
as §4

T1 sequence (Q12809 whole entry): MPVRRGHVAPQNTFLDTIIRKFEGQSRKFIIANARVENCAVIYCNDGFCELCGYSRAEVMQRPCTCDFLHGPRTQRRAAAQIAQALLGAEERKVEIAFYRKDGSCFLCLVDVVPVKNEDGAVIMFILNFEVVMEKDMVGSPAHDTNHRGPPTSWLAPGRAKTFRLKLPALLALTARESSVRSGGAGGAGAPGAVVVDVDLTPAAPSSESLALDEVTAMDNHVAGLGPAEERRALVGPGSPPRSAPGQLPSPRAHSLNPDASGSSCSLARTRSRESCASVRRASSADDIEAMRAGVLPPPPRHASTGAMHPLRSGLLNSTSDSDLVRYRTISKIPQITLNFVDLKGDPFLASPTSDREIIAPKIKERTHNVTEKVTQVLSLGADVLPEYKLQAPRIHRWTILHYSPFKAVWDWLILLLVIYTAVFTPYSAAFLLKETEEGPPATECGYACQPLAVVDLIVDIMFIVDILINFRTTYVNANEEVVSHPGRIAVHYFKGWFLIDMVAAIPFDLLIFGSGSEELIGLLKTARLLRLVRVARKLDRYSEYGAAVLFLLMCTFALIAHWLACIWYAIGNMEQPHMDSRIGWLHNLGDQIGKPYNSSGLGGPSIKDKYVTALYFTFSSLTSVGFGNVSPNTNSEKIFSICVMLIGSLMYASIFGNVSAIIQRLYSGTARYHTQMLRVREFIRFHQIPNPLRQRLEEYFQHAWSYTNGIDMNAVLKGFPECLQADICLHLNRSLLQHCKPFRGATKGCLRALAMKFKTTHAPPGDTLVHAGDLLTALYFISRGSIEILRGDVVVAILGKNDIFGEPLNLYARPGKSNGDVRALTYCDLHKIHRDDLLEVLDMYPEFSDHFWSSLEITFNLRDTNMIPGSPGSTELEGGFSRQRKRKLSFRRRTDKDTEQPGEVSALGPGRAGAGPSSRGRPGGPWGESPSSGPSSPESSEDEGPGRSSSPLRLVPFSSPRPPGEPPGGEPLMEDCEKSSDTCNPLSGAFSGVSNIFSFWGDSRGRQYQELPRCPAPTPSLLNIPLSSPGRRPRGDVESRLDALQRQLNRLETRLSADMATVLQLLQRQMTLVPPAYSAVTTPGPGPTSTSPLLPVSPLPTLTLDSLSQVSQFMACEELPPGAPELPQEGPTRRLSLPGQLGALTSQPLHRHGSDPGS
Cytochrome P450 3A4, sequence (P08684 whole entry): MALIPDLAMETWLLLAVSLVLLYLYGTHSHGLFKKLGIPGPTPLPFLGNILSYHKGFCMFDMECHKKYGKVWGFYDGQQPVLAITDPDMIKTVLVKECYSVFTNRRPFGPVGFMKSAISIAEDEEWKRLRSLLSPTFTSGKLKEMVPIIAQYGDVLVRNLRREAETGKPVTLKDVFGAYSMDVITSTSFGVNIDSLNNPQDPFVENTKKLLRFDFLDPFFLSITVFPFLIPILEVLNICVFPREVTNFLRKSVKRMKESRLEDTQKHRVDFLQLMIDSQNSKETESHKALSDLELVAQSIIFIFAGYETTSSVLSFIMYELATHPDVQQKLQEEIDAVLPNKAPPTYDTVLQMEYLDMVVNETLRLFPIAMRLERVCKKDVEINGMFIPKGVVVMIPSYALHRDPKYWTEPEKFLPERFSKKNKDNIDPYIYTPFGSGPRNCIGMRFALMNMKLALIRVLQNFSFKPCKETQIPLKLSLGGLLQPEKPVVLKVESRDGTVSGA
Cytochrome P450 2C9, sequence (P11712 whole entry): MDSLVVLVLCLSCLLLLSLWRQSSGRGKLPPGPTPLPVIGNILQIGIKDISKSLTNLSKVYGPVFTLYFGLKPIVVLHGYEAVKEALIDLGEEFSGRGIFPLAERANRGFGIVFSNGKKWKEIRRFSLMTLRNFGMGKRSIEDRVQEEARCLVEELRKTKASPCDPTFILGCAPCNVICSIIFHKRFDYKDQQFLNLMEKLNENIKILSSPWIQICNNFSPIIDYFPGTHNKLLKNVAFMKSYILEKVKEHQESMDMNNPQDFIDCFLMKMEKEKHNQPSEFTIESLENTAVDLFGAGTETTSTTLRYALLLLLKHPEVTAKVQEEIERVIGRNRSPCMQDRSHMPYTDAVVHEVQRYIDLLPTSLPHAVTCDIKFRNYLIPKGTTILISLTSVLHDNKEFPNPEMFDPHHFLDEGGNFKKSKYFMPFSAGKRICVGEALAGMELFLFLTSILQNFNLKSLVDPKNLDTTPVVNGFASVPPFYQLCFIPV
Cytochrome P450 2C19, sequence (P33261 whole entry): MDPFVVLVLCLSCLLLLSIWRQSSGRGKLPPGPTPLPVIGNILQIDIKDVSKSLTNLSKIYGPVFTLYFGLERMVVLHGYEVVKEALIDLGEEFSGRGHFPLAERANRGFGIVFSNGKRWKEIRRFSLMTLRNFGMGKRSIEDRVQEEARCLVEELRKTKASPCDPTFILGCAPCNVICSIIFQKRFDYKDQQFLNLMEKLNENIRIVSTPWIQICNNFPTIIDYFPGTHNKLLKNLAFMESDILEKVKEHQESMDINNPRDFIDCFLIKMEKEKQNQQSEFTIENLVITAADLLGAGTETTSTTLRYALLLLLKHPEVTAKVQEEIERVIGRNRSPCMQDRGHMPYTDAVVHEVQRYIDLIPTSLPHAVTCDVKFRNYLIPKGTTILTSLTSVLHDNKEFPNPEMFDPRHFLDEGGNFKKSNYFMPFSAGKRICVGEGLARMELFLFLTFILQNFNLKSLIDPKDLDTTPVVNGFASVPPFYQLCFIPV
Cytochrome P450 2D6, sequence (P10635 whole entry): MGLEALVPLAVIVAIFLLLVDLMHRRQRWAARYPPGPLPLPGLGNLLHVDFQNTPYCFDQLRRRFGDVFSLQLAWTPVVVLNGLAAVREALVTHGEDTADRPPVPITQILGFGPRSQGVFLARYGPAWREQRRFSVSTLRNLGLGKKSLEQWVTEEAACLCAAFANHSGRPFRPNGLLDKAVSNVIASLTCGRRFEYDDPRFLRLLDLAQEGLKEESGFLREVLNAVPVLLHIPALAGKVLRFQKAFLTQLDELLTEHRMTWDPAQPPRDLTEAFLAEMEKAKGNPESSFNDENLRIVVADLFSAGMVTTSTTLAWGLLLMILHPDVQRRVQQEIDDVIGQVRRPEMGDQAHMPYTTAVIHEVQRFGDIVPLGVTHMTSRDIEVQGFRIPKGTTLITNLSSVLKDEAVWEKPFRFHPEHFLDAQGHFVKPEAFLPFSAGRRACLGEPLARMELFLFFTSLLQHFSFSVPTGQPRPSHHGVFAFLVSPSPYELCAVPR
Voltage-gated inwardly rectifying potassium channel KCNH2, sequence (Q12809 whole entry): as the sequence (Q12809 whole entry) above

In the case of `Cc1cc(N2CC[C@H](N3CCC[C@@H]3C)C2)ccc1NC(=O)c1cc(F)ccc1C`, the Activity entry in the series with Mus musculus [1] is “Non-toxic”; with Mus musculus [2] it was “Non-toxic”; in the series with Mus musculus [3] it was “Toxic”; in the series on Mus musculus [4], “Toxic”; with Mus musculus [5] it was “Toxic”; in the series with Mus musculus [6], “Toxic”. Also, the Activity result (in [7]; in the series on Salmonella typhimurium) was “Non-toxic” in each case. For the same compound, the IC50 was 1.1 µM in [8]; more than 30 µM at Cytochrome P450 3A4; more than 30 µM against Cytochrome P450 2C19; more than 30 µM at Cytochrome P450 2D6; more than 30 µM against Cytochrome P450 2C9; more than 30 µM against Cytochrome P450 2B6. On Cytochrome P450 1A2, this compound returned an IC50 of more than 30 µM. This compound also yielded an inhibition at 10 µM at hERG (KCNH2) [9] of 84.3%. This compound showed an inhibition at 1 µM against hERG (KCNH2) [10] of 43.4%. Also, the Kp in series [11] was determined as 4.6; in [12], 4.7. Also, the Vd in [13] worked out at 5.2 L/kg. In series [14], this compound showed a clearance of 60 mL/min/kg. Moreover, the results for the half-life in series [15] and in series [16] were 3.5 h and 3.6 h, respectively.

Broadly, the IC50 is the concentration needed to halve the response being measured. A high value points to a need for much substance. The term inhibition denotes the drop in the measured response relative to a control, in per cent. For orientation: clearance means a measure of how efficiently the substance is removed, as volume per time. A low value points to a low capacity for elimination. What is called half-life is the time needed for the level to fall by half in the phase considered. A high value points to slow decline.
